In ChEMBL document CHEMBL1158036, “Steroidal saponins from Solanum nigrum” (J Nat Prod, 2006):

Key:
MCF7 = assay: Cytotoxicity against human MCF7 after 48 hrs by MTT assay; format: functional, cell-based; conditions: for IC50: MCF7, 48 h
How it was run: (§1)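 Cells grown in RPMI 1640 with 10% FBS, trypsinized at 70% confluence; 1.0 × 10^4 cells per well cultured 24 h before treatment. Compounds at 100-3.125 µM, vehicle 0.1% DMSO, 48 h exposure; MTT read at 570 nm. IC50 where 100 × (C − T)/(C − B) = 50, derived by LOGIT method; mean ± SD of three independent experiments.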

SF-268 = assay: Cytotoxicity against human SF-268 after 48 hrs by MTT assay; format: functional, cell-based; conditions: for IC50: SF-268, 48 h; how it was run: as §1
NCI-H460 = assay: Cytotoxicity against human NCI-H460 after 48 hrs by MTT assay; format: functional, cell-based; conditions: for IC50: NCI-H460, 48 h; how it was run: as §1
HepG2 = assay: (§2) Cytotoxicity against human Hep G2 after 48 hrs by MTT assay; format: functional; how it was run: as §1
[1] = as §2; format: functional; conditions: HepG2, 48 h; how it was run: as §1

Compound	Activity (MCF7)	Activity (SF-268)	Activity (NCI-H460)	Activity (HepG2)	IC50 (MCF7) [µM]	IC50 (SF-268) [µM]	IC50 (NCI-H460) [µM]	IC50 [1] [µM]
C[C@@H]1CC[C@@]2(OC1)O[C@H]1[C@H](O)[C@H]3[C@@H]4CC[C@H]5C[C@@H](O[C@@H]6O[C@H](CO)[C@H](O[C@@H]7O[C@H](CO)[C@@H](O)[C@H](O[C@@H]8OC[C@@H](O)[C@H](O)[C@H]8O)[C@H]7O[C@@H]7O[C@H](CO)[C@@H](O)[C@H](O)[C@H]7O)[C@H](O)[C@H]6O)CC[C@]5(C)[C@H]4CC[C@]3(C)[C@H]1[C@@H]2C	Not toxic	Not toxic	Not toxic	Not toxic				
C[C@@H]1C[C@H](O)[C@@]2(OC1=O)O[C@H]1[C@H](O)[C@H]3[C@@H]4CC[C@H]5C[C@@H](O[C@@H]6O[C@H](CO)[C@H](O[C@@H]7O[C@H](CO)[C@@H](O)[C@H](O[C@@H]8O[C@H](CO)[C@@H](O)[C@H](O)[C@H]8O)[C@H]7O[C@@H]7O[C@H](CO)[C@@H](O)[C@H](O)[C@H]7O)[C@H](O)[C@H]6O)CC[C@]5(C)[C@H]4CC[C@]3(C)[C@H]1[C@@H]2C	Not toxic	Not toxic	Not toxic	Not toxic				
C[C@@H]1C[C@H](O)[C@@]2(OC1=O)O[C@H]1C[C@H]3[C@@H]4CC[C@H]5C[C@@H](O[C@@H]6O[C@H](CO)[C@H](O[C@@H]7O[C@H](CO)[C@@H](O)[C@H](O[C@@H]8OC[C@@H](O)[C@H](O)[C@H]8O)[C@H]7O[C@@H]7OC[C@H](O)[C@H](O)[C@H]7O)[C@H](O)[C@H]6O[C@@H]6O[C@@H](C)[C@H](O)[C@@H](O)[C@H]6O)CC[C@]5(C)[C@H]4CC[C@]3(C)[C@H]1[C@@H]2C	Not toxic	Not toxic	Not toxic	Not toxic				
C[C@@H]1CC[C@@]2(OC1)O[C@H]1C[C@H]3[C@@H]4CC=C5C[C@@H](O[C@@H]6O[C@H](CO)[C@@H](O[C@@H]7O[C@@H](C)[C@H](O)[C@@H](O)[C@H]7O[C@@H]7O[C@H](CO)[C@@H](O)[C@H](O)[C@H]7O)[C@H](O)[C@H]6O[C@@H]6O[C@@H](C)[C@H](O)[C@@H](O)[C@H]6O)CC[C@]5(C)[C@H]4CC[C@]3(C)[C@@]1(O)[C@@H]2C	Not toxic	Not toxic	Not toxic	Not toxic				
C[C@@H]1CC[C@@]2(OC1)O[C@H]1C[C@H]3[C@@H]4CC[C@H]5C[C@@H](O[C@@H]6O[C@H](CO)[C@H](O[C@@H]7O[C@H](CO)[C@@H](O)[C@H](O[C@@H]8OC[C@@H](O)[C@H](O)[C@H]8O)[C@H]7O[C@@H]7O[C@H](CO)[C@@H](O)[C@H](O)[C@H]7O)[C@H](O)[C@H]6O)CC[C@]5(C)[C@H]4CC[C@]3(C)[C@H]1[C@@H]2C [DEGALACTOTIGONIN]					1.57	3.19	4.49	0.25
CC[C@@]1(O)C(=O)OCc2c1cc1n(c2=O)Cc2cc3cc(O)ccc3nc2-1 [HYDROXYCAMPTOTHECIN]					19.1	29.9	38.6	6.49
C[C@H]1CO[C@@]2(O[C@H]3C[C@H]4[C@@H]5CC[C@H]6C[C@@H](O[C@@H]7O[C@H](CO)[C@H](O[C@@H]8O[C@H](CO)[C@@H](O)[C@H](O[C@@H]9OC[C@@H](O)[C@H](O)[C@H]9O)[C@H]8O[C@@H]8O[C@H](CO)[C@@H](O)[C@H](O)[C@H]8O)[C@H](O)[C@H]7O)CC[C@]6(C)[C@H]5CC[C@]4(C)[C@H]3[C@@H]2C)[C@@H](O[C@@H]2O[C@H](CO)[C@@H](O)[C@H](O)[C@H]2O)C1	Not toxic	Not toxic	Not toxic	Not toxic				
C[C@@H]1C[C@H](O)[C@@]2(OC1=O)O[C@H]1[C@H](O)[C@H]3[C@@H]4CC[C@H]5C[C@@H](O[C@@H]6O[C@H](CO)[C@H](O[C@@H]7O[C@H](CO)[C@@H](O)[C@H](O[C@@H]8OC[C@@H](O)[C@H](O)[C@H]8O)[C@H]7O[C@@H]7OC[C@H](O)[C@H](O)[C@H]7O)[C@H](O)[C@H]6O[C@@H]6O[C@@H](C)[C@H](O)[C@@H](O)[C@H]6O)CC[C@]5(C)[C@H]4CC[C@]3(C)[C@H]1[C@@H]2C	Not toxic	Not toxic	Not toxic	Not toxic				
